Test results as given in ChEMBL document CHEMBL1131579, “Nitroaromatic amino acids as inhibitors of neuronal nitric oxide synthase” (J Med Chem, 1998).

Each molecule was assayed against T1, Nitric oxide synthase 3 (Bos taurus, UniProt P29473) (assay: Inhibitory activity of conversion of radiolabeled arginine to citrulline by isomeric form of nitric oxide synthase Endothelial nitric oxide synthase from cultured bovine aortic endothelial cells).
T1 sequence (P29473 whole entry): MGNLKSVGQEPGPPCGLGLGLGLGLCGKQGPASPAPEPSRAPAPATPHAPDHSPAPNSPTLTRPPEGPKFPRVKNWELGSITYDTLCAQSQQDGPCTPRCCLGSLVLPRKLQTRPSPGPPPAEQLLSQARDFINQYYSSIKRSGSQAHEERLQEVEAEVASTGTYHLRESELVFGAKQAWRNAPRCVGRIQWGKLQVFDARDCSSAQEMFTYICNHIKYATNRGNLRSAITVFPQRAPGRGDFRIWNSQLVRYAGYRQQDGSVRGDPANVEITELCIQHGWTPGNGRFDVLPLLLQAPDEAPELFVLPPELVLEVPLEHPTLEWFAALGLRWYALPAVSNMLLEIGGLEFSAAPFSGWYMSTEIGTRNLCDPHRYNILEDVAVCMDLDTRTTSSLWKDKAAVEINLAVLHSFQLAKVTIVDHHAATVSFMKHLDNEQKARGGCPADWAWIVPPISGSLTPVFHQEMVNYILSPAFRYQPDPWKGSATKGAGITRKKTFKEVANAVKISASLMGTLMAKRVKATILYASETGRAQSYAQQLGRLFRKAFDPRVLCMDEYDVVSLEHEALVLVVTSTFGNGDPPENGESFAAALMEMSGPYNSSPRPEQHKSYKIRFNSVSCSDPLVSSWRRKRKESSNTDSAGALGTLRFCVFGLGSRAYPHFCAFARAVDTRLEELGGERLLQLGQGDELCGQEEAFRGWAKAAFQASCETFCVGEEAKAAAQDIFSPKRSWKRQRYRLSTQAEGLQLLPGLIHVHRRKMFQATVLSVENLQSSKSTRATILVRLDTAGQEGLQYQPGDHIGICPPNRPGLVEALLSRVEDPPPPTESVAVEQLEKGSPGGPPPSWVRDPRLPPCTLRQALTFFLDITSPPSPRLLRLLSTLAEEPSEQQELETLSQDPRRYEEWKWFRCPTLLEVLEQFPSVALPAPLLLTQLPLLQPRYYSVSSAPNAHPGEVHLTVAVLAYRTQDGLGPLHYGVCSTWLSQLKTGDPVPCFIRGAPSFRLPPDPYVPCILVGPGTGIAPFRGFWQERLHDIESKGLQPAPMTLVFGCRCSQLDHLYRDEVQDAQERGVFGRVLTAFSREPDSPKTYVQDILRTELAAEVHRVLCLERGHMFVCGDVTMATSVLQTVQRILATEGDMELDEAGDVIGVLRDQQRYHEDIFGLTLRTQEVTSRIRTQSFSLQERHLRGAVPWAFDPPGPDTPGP
Type: cell-based, Endothelial cell
Method in brief: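 eNOS taken from the CHAPS-solubilized particulate fraction of cultured bovine aortic endothelial cells. Incubated 20 min at ambient temperature with 10 μM L-[2,3-3H]arginine, 1 mM NADPH, 2 mM CaCl2 and graded inhibitor. Stopped at pH 5.5 with EGTA/EDTA; [3H]citrulline isolated on cation-exchange column and counted by scintillation. IC50.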

| Compound | IC50 [µM] |
| --- | --- |
| N[C@@H](CCCNc1ccccc1[N+](=O)[O-])C(=O)O | 100 |
| N[C@@H](CCCNc1ccc(F)cc1[N+](=O)[O-])C(=O)O | > 100 |
| Cc1ccc([N+](=O)[O-])c(NCCC[C@H](N)CO)c1 | 40 |
| Cc1ccc([N+](=O)[O-])c(NCCC[C@H](N)C(=O)O)c1 | 5 |
| Cc1ccc([N+](=O)[O-])c(NCCCCN)c1 | 20 |
| Cc1ccc([N+](=O)[O-])c(SCCC[C@H](N)C(=O)O)c1 | 9 |
| N[C@@H](CCCNc1c([N+](=O)[O-])cccc1[N+](=O)[O-])C(=O)O | 60 |
| Cc1ccc([N+](=O)[O-])c(OCCC[C@H](N)C(=O)O)c1 | 10 |

What follows are molecules tested against T2, Nitric oxide synthase, inducible (Mus musculus, UniProt P29477) (assay: Inhibition of radiolabeled arginine conversion to citrulline by isomeric form of Inducible nitric oxide synthase from mouse RAW 264.7 cells).
T2 sequence (P29477 whole entry): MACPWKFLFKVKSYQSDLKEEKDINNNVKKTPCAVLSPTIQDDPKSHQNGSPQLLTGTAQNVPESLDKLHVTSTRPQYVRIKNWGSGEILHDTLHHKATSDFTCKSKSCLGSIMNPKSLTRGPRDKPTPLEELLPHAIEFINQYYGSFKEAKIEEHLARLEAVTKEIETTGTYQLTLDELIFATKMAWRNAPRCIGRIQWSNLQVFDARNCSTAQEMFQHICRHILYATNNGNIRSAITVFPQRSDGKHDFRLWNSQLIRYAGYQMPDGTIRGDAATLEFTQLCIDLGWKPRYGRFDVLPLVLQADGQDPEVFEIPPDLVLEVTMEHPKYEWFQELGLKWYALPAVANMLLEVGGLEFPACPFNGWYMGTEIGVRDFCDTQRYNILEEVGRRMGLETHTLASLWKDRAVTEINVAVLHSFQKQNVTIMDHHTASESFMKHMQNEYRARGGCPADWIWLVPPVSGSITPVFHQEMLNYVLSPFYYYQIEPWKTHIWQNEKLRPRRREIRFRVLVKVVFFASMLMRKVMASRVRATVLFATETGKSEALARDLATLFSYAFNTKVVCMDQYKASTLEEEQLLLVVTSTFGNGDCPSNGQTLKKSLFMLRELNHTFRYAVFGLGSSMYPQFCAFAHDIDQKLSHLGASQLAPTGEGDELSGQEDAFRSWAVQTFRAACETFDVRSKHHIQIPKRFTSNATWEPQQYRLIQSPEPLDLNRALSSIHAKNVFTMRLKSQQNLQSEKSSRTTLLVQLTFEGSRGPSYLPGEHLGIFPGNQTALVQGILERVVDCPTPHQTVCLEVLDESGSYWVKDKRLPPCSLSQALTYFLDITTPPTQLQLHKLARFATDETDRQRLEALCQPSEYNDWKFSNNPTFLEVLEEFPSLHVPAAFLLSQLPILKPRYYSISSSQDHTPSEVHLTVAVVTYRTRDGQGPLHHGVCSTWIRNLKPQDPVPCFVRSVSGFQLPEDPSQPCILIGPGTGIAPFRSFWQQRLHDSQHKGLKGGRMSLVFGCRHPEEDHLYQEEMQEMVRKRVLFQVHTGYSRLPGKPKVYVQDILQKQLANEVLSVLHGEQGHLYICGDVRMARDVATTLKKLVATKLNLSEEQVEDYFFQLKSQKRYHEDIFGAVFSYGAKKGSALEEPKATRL
Type: cell-based
Method in brief: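 Incubated 20 min at ambient temperature with 10 μM [3H]arginine, 1 mM NADPH, no Ca2+, and varying inhibitor. Stopped with EGTA/EDTA buffer, pH 5.5; [3H]citrulline separated on Dowex cation exchanger and counted by scintillation. IC50.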

| Compound | IC50 [µM] |
| --- | --- |
| Cc1ccc(NCCC[C@H](N)C(=O)O)c([N+](=O)[O-])c1 | > 100 |
| N[C@@H](CCCNc1ccccc1[N+](=O)[O-])C(=O)O | > 100 |
| N[C@@H](CCCNc1ccc(F)cc1[N+](=O)[O-])C(=O)O | > 100 |
| Cc1ccc([N+](=O)[O-])c(NCCC[C@H](N)CO)c1 | 5 |
| Cc1ccc([N+](=O)[O-])c(NCCC[C@H](N)C(=O)O)c1 | 11 |
| N[C@@H](CCCNc1cc(O)ccc1[N+](=O)[O-])C(=O)O | > 100 |
| Cc1ccc([N+](=O)[O-])c(NCC[C@H](N)C(=O)O)c1 | > 100 |
| Cc1ccc([N+](=O)[O-])c(NCCCCN)c1 | 9 |
| N=C(NCCC[C@H](N)C(=O)O)N[N+](=O)[O-] [NITROARGININE] | 14 |
| Cc1cccc(SCCC[C@H](N)C(=O)O)c1 | > 100 |
| N[C@@H](CCCNc1ccc(C(F)(F)F)cc1[N+](=O)[O-])C(=O)O | > 100 |
| Cc1ccc([N+](=O)[O-])c(SCCC[C@H](N)C(=O)O)c1 | 4 |
| Cc1cccc(NCCC[C@H](N)C(=O)O)c1 | > 100 |
| N[C@@H](CCCNc1ccc(C(=O)O)cc1[N+](=O)[O-])C(=O)O | > 100 |
| Cc1ccc([N+](=O)[O-])c(OCCC[C@H](N)C(=O)O)c1 | 80 |

Each molecule was assayed against T3, Nitric oxide synthase 1 (Rattus norvegicus, UniProt P29476) (assay: Inhibitory activity against isomeric form of Neuronal nitric oxide synthase measured by citrulline assay).
T3 sequence (P29476 whole entry): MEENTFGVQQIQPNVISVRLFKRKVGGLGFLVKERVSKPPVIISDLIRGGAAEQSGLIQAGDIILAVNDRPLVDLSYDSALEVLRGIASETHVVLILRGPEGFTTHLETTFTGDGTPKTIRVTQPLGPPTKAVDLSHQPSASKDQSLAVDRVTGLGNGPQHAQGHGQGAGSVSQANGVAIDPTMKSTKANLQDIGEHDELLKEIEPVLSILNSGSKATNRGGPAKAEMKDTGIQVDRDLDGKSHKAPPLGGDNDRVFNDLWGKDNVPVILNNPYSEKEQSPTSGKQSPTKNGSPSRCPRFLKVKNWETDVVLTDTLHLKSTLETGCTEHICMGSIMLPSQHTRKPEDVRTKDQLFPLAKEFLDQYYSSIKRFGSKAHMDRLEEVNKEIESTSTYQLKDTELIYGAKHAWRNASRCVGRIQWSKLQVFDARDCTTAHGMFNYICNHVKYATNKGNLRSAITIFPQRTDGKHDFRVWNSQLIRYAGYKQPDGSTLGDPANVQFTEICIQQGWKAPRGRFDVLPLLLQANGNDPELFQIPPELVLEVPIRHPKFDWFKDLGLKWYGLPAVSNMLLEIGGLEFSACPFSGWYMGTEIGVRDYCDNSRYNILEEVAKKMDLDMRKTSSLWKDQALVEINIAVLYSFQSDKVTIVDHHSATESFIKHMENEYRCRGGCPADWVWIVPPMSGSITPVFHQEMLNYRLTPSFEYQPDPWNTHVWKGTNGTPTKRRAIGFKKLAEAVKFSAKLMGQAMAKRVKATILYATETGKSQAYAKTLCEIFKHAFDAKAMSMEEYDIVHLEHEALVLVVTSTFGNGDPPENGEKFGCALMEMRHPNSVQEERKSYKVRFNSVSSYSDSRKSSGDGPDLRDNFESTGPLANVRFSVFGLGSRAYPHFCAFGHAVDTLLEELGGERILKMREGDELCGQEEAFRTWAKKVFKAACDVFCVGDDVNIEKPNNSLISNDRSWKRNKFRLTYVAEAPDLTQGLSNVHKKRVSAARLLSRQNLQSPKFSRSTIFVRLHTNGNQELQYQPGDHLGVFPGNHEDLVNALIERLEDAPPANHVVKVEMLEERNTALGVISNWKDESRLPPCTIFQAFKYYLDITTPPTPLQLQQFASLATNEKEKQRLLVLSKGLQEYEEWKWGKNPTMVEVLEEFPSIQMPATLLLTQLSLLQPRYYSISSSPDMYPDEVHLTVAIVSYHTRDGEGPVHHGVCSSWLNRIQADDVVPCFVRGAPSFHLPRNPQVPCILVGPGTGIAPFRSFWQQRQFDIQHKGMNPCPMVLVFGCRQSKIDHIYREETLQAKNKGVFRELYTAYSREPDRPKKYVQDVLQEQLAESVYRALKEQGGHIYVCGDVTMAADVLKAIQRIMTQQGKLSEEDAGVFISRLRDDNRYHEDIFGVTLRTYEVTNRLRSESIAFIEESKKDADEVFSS
Method in brief: (§1)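 Rat brain cytosol as nNOS source. Incubated 20 min at ambient temperature with 10 μM purified L-[2,3-3H]arginine, 1 mM NADPH, 2 mM CaCl2 and varying inhibitor. Stopped with EGTA/EDTA/HEPES buffer, pH 5.5. [3H]citrulline separated on Dowex 50WX-8 (Na+) and counted by liquid scintillation. IC50 reported.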

| Compound | IC50 [µM] |
| --- | --- |
| Cc1ccc(NCCC[C@H](N)C(=O)O)c([N+](=O)[O-])c1 | > 100 |
| N[C@@H](CCCNc1ccccc1[N+](=O)[O-])C(=O)O | 100 |
| N[C@@H](CCCNc1ccc(F)cc1[N+](=O)[O-])C(=O)O | > 100 |
| N[C@@H](CCCNc1ccc(C(F)(F)F)cc1[N+](=O)[O-])C(=O)O | > 100 |
| N[C@@H](CCCNc1ccc([N+](=O)[O-])cc1[N+](=O)[O-])C(=O)O | 100 |
| Cc1ccc([N+](=O)[O-])c(N)c1 | 70 |
| N[C@@H](CCCNc1ccc(C(=O)O)cc1[N+](=O)[O-])C(=O)O | > 100 |
| N[C@@H](CCCNc1c([N+](=O)[O-])cccc1[N+](=O)[O-])C(=O)O | 30 |

These molecules were tested against T3, Nitric oxide synthase 1 (assay: Inhibition of arginine to citrulline conversion by Neuronal nitric oxide synthase from rat brain).
Method in brief: as §1

| Compound | IC50 [µM] |
| --- | --- |
| Cc1ccc([N+](=O)[O-])c(NCCC[C@H](N)CO)c1 | 3 |
| Cc1ccc([N+](=O)[O-])c(NCCC[C@H](N)C(=O)O)c1 | 2.5 |
| N[C@@H](CCCNc1cc(O)ccc1[N+](=O)[O-])C(=O)O | > 100 |
| Cc1ccc([N+](=O)[O-])c(NCC[C@H](N)C(=O)O)c1 | > 100 |
| Cc1ccc([N+](=O)[O-])c(NCCCCN)c1 | 2.5 |
| Cc1cccc(SCCC[C@H](N)C(=O)O)c1 | > 100 |
| Cc1ccc([N+](=O)[O-])c(SCCC[C@H](N)C(=O)O)c1 | 5 |
| Cc1cccc(NCCC[C@H](N)C(=O)O)c1 | > 100 |
| Cc1ccc([N+](=O)[O-])c(OCCC[C@H](N)C(=O)O)c1 | 4 |

Species: Rattus norvegicus
Experiment: Effective concentration for reversal of ACh-induced relaxation in rat thoracic aorta
Type: functional
Method in brief: (§2)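 Male Sprague-Dawley rat (350–375 g) thoracic aortic rings, endothelium spared, held at 1.25 g resting tension in Krebs buffer (pH 7.4) with 5 μM indomethacin, 37 °C, 5% CO2 in O2. After 1 h equilibration: 1 μM phenylephrine precontraction, then 1 μM ACh relaxation to plateau. Cumulative inhibitor additions, each to plateau, give a concentration-response curve for reversal of the relaxation.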

| Compound | EC50 [µM] |
| --- | --- |
| Cc1ccc([N+](=O)[O-])c(NCCC[C@H](N)CO)c1 | 17 |
| N=C(NCCC[C@H](N)C(=O)O)N[N+](=O)[O-] [NITROARGININE] | 3 |
| CNC(=N)NCCC[C@H](N)C(=O)O [TILARGININE] | 14 |

Species: Rattus norvegicus
Experiment: Inhibitory activity against N-methyl-D-aspartate (NMDA)-induced cyclic GMP accumulation in rat cerebellar slices
Type: functional
Method in brief: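 Cerebellar slices (0.3 mm, coronal and sagittal) from 8–10-day-old rats, preincubated 105 min in Krebs buffer under 95% O2/5% CO2 at 37 °C, then equilibrated 15 min. Test compound added, followed by 500 μM NMDA for 3 min. Stopped with 50 mM sodium acetate and flash-frozen in liquid nitrogen; cGMP measured by radioimmunoassay after sonication.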

| Compound | IC50 [µM] |
| --- | --- |
| Cc1ccc([N+](=O)[O-])c(NCCC[C@H](N)C(=O)O)c1 | 33 |
| N=C(NCCC[C@H](N)C(=O)O)N[N+](=O)[O-] [NITROARGININE] | 0.2 |
| Cc1ccc([N+](=O)[O-])c(SCCC[C@H](N)C(=O)O)c1 | 37 |
| CNC(=N)NCCC[C@H](N)C(=O)O [TILARGININE] | 3 |

Species: Rattus norvegicus
Experiment: Percent reversal of ACh-induced relaxation at 100 uM in rat thoracic aorta
Type: functional

| Compound | Emax at 100 µM [%] |
| --- | --- |
| Cc1ccc([N+](=O)[O-])c(NCCC[C@H](N)C(=O)O)c1 | 41 |

Species: Rattus norvegicus
Experiment: Reversal of ACh-induced relaxation in rat thoracic aorta
Type: functional
Method in brief: as §2

| Compound | Emax [%] |
| --- | --- |
| Cc1ccc([N+](=O)[O-])c(NCCC[C@H](N)CO)c1 | 106 |

Species: Rattus norvegicus
Experiment: E max (%) calculated for reversal of ACh-induced relaxation in rat thoracic aorta
Type: functional
Method in brief: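 Male Sprague-Dawley rat (350–375 g) thoracic aortic rings, endothelium preserved, held at 1.25 g resting tension at 37 °C in Krebs buffer (pH 7.4) containing 5 μM indomethacin, gassed with 5% CO2 in O2. After 1 h equilibration, rings were precontracted with 1 μM phenylephrine and relaxed with 1 μM ACh. Inhibitor was then added cumulatively, plateau between additions, to build a reversal concentration-response curve.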

| Compound | Emax [%] |
| --- | --- |
| N=C(NCCC[C@H](N)C(=O)O)N[N+](=O)[O-] [NITROARGININE] | 138 |
| CNC(=N)NCCC[C@H](N)C(=O)O [TILARGININE] | 119 |
